# Experimental data taken from ChEMBL document CHEMBL4033714, “Discovery of BI 135585, an in vivo efficacious oxazinanone-based 11β hydroxysteroid dehydrogenase type 1 inhibitor” (Bioorg Med Chem, 2017).
# Experiments:
# [1] = system: Cynomolgus monkey; assay: In-vivo inhibition of 11beta-HSD1 in cynomolgus monkey perirenal adipose tissue assessed as reduction in cortisol level at 3 mg/kg, po using [2H]-cortisone as substrate after 22 hrs by HPLC analysis relative to control; assay type: functional; conditions: Macaca fascicularis
# In short: (§1)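 Cynomolgus monkeys were dosed orally. Perirenal and abdominal subcutaneous adipose tissue was then taken, and cortisone-to-cortisol conversion was measured ex vivo. Reduction in cortisol is expressed relative to vehicle-treated animals.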
# [2] = molecular target: T1, 3 beta-hydroxysteroid dehydrogenase/Delta 5-->4-isomerase type 2 (Homo sapiens, UniProt P26439); assay: Inhibition of 3beta-HSD2 (unknown origin)
# T1 sequence (P26439 whole entry): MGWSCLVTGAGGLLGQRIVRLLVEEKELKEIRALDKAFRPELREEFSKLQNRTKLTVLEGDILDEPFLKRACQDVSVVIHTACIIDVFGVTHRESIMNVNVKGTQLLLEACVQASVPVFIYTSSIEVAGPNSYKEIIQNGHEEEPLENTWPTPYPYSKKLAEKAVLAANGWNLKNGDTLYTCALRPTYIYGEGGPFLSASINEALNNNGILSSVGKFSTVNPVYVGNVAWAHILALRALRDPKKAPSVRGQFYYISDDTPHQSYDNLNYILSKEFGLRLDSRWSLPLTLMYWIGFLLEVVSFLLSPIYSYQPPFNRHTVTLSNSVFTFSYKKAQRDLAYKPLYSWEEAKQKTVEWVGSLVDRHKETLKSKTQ
# [3] = Mean residence time in po dosed cynomolgus monkey; assay type: ADME, organism-based, Macaca fascicularis; conditions: in vivo
# [4] = Aqueous solubility of the compound; assay type: physicochemical; conditions: aqueous medium; read-out: solubility
# In short: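 Solubility measured in water, with each compound tested as amorphous material.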
# [5] = molecular target: Voltage-gated inwardly rectifying potassium channel KCNH2 (Homo sapiens, UniProt Q12809); assay: Inhibition of human ERG
# [6] = system: Cynomolgus monkey; assay: In-vivo inhibition of 11beta-HSD1 in cynomolgus monkey abdominal subcutaneous adipose tissue assessed as reduction in cortisol level at 1 mg/kg, po using [2H]-cortisone as substrate after 22 hrs by HPLC analysis relative to control; assay type: functional; conditions: Macaca fascicularis; in short: as §1
# [7] = molecular target: CYP2C9 (Homo sapiens, UniProt P11712); assay: Inhibition of CYP2C9 (unknown origin); assay type: ADME
# [8] = Oral bioavailability in cynomolgus monkey; assay type: ADME, organism-based, Macaca fascicularis; conditions: in vivo
# [9] = Clearance in iv dosed cynomolgus monkey; assay type: ADME, organism-based, Macaca fascicularis; conditions: in vivo
# [10] = Volume of distribution at steady state in iv dosed cynomolgus monkey; assay type: ADME, organism-based, Macaca fascicularis; conditions: in vivo, read-out: Vdss
# [11] = Partition coefficient, log P of the compound; assay type: physicochemical; conditions: octanol/water
# [12] = molecular target: T2, Nuclear receptor subfamily 1 group I member 2 (Homo sapiens, UniProt O75469); assay: Inhibition of PXR (unknown origin); assay type: ADME
# T2 sequence (O75469 whole entry): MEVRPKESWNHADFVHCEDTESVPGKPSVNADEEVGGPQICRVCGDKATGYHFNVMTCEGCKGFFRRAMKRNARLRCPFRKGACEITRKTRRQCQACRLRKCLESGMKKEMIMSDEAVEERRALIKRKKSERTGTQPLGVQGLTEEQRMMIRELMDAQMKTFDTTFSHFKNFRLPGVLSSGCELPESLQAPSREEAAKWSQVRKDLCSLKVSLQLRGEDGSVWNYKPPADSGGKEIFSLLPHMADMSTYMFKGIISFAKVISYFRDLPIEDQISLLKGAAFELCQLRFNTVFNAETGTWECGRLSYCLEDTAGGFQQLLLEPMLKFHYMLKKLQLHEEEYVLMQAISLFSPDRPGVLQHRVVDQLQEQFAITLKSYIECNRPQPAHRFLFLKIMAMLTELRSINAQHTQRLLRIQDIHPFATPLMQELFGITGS
# [13] = molecular target: CYP3A4 (Homo sapiens, UniProt P08684); assay: Inhibition of recombinant CYP3A4 (unknown origin); assay type: ADME; conditions: recombinant CYP3A4
# [14] = Mean residence time in iv dosed cynomolgus monkey; assay type: ADME, organism-based, Macaca fascicularis; conditions: in vivo
# [15] = Protein binding in human plasma; assay type: ADME, cell-free; conditions: read-out: PPB (converted)
# [16] = molecular target: T3, 11-beta-hydroxysteroid dehydrogenase type 2 (Homo sapiens, UniProt P80365); assay: Inhibition of 11beta-HSD2 (unknown origin)
# T3 sequence (P80365 whole entry): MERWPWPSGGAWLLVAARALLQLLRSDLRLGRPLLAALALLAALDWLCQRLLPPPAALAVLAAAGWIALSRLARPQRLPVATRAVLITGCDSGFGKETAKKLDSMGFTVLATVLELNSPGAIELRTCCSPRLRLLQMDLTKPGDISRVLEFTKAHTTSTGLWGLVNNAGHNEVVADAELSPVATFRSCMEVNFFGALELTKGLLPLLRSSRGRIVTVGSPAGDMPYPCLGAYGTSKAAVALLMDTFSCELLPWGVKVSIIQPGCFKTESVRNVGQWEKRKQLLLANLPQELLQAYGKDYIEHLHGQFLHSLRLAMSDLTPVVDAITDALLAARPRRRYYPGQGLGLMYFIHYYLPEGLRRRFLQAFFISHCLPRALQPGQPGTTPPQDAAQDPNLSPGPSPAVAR
# [17] = Half life in cynomolgus monkey liver microsomes; assay type: ADME, Macaca fascicularis, microsome
# [18] = Half life in rat liver microsomes; assay type: ADME, microsome
# [19] = Half life in human liver microsomes; assay type: ADME, microsome
# [20] = system: Cynomolgus monkey; assay: In-vivo inhibition of 11beta-HSD1 in cynomolgus monkey perirenal adipose tissue assessed as reduction in cortisol level at 1 mg/kg, po using [2H]-cortisone as substrate after 22 hrs by HPLC analysis relative to control; assay type: functional; conditions: Macaca fascicularis; in short: as §1
# [21] = system: Cynomolgus monkey; assay: In-vivo inhibition of 11beta-HSD1 in cynomolgus monkey abdominal subcutaneous adipose tissue assessed as reduction in cortisol level at 3 mg/kg, po using [2H]-cortisone as substrate after 22 hrs by HPLC analysis relative to control; assay type: functional; conditions: Macaca fascicularis; in short: as §1
# [22] = molecular target: hERG (Homo sapiens, UniProt Q12809); assay: Inhibition of human ERG at 10 uM by patch clamp assay relative to control
# [23] = molecular target: T4, 17-beta-hydroxysteroid dehydrogenase type 1 (Homo sapiens, UniProt P14061); assay: Inhibition of 17beta-HSD1 (unknown origin)
# T4 sequence (P14061 whole entry): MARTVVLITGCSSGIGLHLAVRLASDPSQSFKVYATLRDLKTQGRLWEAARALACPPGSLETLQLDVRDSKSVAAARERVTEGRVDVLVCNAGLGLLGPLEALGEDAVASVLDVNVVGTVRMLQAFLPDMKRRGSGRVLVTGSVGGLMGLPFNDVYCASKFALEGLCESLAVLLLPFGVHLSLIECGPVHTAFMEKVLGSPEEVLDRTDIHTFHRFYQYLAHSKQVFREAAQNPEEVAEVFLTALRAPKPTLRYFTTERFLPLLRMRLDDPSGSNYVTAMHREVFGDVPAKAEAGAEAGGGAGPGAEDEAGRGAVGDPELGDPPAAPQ
# [24] = system: Cynomolgus monkey; assay: Dose normalized AUC in iv dosed cynomolgus monkey; assay type: ADME, organism-based, Macaca fascicularis; conditions: in vivo
# [25] = molecular target: Cytochrome P450 2D6 (Homo sapiens, UniProt P10635); assay: Inhibition of CYP2D6 (unknown origin); assay type: ADME
# Sequence of Cytochrome P450 2D6 (P10635 whole entry): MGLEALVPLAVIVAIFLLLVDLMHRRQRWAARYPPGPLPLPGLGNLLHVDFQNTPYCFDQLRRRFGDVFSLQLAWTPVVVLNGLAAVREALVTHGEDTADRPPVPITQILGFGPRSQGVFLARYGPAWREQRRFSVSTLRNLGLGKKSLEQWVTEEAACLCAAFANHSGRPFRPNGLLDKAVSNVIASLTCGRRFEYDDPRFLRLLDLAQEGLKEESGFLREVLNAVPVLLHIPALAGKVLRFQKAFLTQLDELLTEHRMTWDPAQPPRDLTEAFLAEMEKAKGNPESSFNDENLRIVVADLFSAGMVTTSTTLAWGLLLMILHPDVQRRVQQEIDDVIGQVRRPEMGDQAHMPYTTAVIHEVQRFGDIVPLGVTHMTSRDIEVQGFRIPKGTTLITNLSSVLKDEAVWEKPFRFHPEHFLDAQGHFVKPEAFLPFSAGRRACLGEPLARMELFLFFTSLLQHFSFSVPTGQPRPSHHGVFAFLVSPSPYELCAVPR
# Sequence of CYP2C9 (P11712 whole entry): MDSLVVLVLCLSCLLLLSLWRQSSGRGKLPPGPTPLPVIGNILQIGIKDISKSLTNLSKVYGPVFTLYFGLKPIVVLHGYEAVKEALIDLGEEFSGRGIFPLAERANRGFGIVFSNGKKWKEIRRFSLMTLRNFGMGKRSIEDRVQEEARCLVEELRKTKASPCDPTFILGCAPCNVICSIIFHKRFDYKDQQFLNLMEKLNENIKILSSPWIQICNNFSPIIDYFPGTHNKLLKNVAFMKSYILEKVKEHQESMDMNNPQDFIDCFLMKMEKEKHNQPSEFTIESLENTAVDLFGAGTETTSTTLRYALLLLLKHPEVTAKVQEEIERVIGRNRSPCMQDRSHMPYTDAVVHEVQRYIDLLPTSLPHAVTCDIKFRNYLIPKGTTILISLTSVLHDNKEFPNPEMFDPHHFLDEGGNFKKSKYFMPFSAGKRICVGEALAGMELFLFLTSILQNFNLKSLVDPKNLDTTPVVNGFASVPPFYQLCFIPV
# Sequence of CYP3A4 (P08684 whole entry): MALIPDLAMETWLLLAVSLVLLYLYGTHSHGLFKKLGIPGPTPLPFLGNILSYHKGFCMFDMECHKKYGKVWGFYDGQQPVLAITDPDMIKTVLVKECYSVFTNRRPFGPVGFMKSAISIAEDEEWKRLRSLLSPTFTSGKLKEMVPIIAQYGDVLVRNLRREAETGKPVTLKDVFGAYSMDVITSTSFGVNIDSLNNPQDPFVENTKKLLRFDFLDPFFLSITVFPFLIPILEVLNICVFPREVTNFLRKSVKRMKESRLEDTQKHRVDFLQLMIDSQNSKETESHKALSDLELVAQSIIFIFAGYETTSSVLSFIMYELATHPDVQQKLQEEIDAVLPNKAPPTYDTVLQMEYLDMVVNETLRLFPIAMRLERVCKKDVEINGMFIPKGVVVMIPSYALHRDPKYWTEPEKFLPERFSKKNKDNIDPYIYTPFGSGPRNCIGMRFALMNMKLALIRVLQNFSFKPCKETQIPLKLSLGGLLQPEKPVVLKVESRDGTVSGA
# Sequence of hERG (Q12809 whole entry): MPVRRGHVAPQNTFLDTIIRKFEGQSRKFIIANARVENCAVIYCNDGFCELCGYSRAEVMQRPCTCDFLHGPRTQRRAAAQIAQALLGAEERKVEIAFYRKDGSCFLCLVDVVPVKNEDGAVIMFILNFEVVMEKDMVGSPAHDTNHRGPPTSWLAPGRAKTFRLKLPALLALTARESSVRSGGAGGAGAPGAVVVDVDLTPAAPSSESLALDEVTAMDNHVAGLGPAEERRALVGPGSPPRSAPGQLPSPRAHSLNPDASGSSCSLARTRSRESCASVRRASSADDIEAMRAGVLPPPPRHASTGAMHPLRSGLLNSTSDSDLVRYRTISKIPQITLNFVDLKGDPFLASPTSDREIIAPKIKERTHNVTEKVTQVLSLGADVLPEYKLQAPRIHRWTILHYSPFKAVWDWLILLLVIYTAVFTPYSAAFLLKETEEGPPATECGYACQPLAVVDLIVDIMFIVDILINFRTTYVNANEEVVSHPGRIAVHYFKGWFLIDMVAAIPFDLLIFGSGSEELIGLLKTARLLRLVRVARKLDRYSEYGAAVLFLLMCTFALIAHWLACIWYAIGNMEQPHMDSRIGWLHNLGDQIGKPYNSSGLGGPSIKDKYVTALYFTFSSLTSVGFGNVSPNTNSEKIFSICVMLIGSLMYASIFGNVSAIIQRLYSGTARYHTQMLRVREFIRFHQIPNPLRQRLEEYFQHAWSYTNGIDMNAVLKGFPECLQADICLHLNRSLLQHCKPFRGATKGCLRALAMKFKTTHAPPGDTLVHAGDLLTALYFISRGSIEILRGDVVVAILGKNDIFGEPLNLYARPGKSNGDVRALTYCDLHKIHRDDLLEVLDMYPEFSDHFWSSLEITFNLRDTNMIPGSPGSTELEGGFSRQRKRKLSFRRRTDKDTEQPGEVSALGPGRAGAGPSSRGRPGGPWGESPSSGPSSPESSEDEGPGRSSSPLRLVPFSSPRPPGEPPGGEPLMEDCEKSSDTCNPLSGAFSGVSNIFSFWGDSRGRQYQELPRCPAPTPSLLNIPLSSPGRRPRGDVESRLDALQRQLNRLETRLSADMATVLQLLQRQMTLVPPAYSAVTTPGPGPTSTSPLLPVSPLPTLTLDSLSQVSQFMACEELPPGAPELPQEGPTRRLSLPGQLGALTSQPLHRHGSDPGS
# Sequence of Voltage-gated inwardly rectifying potassium channel KCNH2 (Q12809 whole entry): as above
structure (smiles),measurement,setting,value
C[C@@H](c1ccc(-c2ccn(C)c(=O)c2)cc1)N1CC[C@](CC(C)(C)O)(c2ccccc2)OC1=O,inhibition in vivo at 3 mg/kg,[1],90%
same,IC50,[2],> 10 µM
same,MRT,[3],8.7 h
same,solubility,[4],220 µg/mL
same,IC50,[5],> 100 µM
same,inhibition in vivo at 1 mg/kg,[6],67%
same,IC50,[7],> 50 µM
same,bioavailability,[8],54%
same,clearance,[9],7.5 mL/min/kg
same,Vd,[10],2.5 L/kg
same,logP,[11],2.6
same,EC50,[12],> 10 µM
same,IC50,[13],> 50 µM
same,MRT,[14],5.5 h
same,fraction unbound,[15],0.084
same,IC50,[16],> 10 µM
same,half-life,[17],> 1.5 h
same,half-life,[18],> 1.5 h
same,half-life,[19],> 1.5 h
same,inhibition in vivo at 1 mg/kg,[20],67%
same,inhibition in vivo at 3 mg/kg,[21],95%
same,inhibition at 10 µM,[22],< 10%
same,IC50,[23],> 10 µM
same,AUC/dose,[24],2500 nM·h
same,IC50,[25],> 50 µM
